Compound activity: PubChem BioAssay, Broad Institute
CaV13 ICDI inh – Primary screen for inhibitors of IQ motif and Ca2+-dependent inactivation inhibitor domain binding in CACNA1D, Förster resonance energy transfer in living cells, …; 340,000 tested, 0.098% active; HEK cells, CFP/YFP FRET ICDI-IQ, plate reader, 10 min; percent FRET-ratio fall versus neutral wells; inhibition, % at 12.3 µM;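 active = mean replicate inhibition of at least 30% and at least 1% of replicates passing that level; inconclusive = only one of the two criteria is met; inactive = neither criterion is met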;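 also: 0% = median of the neutral control wells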
S100A4 inh HTS – inhibitors of human S100A4 binding to myosin IIA peptide; P26447; S100A4/TAMRA-MyoIIA peptide fluorescence polarization; inhibition, % at 10.7 µM; 360,000 tested, 0.14% active; AID 652163;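 active = mean inhibition of at least 70% across replicates, with every replicate also reaching that level; inconclusive = mean inhibition reaches 70% but some replicates fall short; inactive = mean inhibition below 70%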
Target sequence (P26447 whole entry, looked up): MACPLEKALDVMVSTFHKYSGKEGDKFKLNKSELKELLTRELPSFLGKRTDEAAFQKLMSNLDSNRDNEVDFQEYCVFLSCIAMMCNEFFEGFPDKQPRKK
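Material: S100A4 monomer protein / Buffer or medium: 50 mM HEPES pH 7.2, 10 mM CaCl2, 100 mM KCl / Times: 5 min incubation before reading / Benchmarks: neutral control DMSO, positive control TFP / Reagent: labelled myosin peptide probe, 5 nM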
AF4-AF9 inh – blocks AF4 peptide binding to human AF9; inhibition, % at 10 µM; 350,000 tested, 0.47% active; AlphaScreen, biotin-AF4 peptide binding to FLAG-AF9;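 active = every replicate reaching a set inhibition limit, whatever the replicate mean, cut at about 25% in these data; inconclusive = mean inhibition reaches that limit but some replicates miss it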;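 also: 0% = plate neutral control median and 100% = total signal loss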
SIRT5 block – blocks human SIRT5 desuccinylation of peptide; Q9NXA8; Purified SirT5, succinyl-peptide AMC, trypsin-coupled fluorescence; inhibition, % at 15 µM; 330,000 tested, 1.1% active; AID 652115; in the data active = inhibition above about 15%; inconclusive = no clear call, values can overlap the other calls
Target sequence (Q9NXA8 whole entry, looked up): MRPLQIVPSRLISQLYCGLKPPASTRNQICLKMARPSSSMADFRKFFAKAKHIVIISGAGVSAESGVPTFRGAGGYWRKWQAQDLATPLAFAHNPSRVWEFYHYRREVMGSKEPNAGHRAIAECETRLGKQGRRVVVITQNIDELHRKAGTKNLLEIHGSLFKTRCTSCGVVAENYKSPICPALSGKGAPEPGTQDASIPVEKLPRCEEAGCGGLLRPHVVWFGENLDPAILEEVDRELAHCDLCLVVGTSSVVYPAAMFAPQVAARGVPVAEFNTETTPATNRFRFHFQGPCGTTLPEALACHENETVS
DENV2 CPE rescue – inhibitors of DENV2 cytopathic effect | 350,000 tested, 1.7% active | DENV2-infected cells, cytopathic effect rescue, plate reader | CPE inhibition, % at 9.99 µM; in the data active = CPE inhibition above about 20%, passing the limit was not always enough; inconclusive = no clear call, values can overlap the other calls; tested in BHK-21 cells;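 also: 0% = median of neutral control wells and 100% = median of positive control wells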
* = called active by the depositor; ? = inconclusive; nt = no result given. Shown are actives, neighbours in structure and some others; about 2.7% of the full set was active somewhere.

SMILES	CaV13 ICDI inh	S100A4 inh HTS	AF4-AF9 inh	SIRT5 block	DENV2 CPE rescue
COc1ccc(S(=O)(=O)N(C)C[C@@H]2Oc3ccc(NS(=O)(=O)c4ccc(Cl)cc4)cc3CC(=O)N([C@@H](C)CO)C[C@@H]2C)cc1	nt	nt	nt	nt	63.8*
COc1ccc(NC(=O)Nc2ccc3c(c2)C(=O)N([C@H](C)CO)C[C@@H](C)[C@@H](CN(C)S(=O)(=O)c2ccc(Cl)cc2)OCCCC[C@H](C)O3)cc1	nt	-5.5	-1.6	-0.9	40.0*
COc1ccc(S(=O)(=O)N(C)C[C@H]2OCCCC[C@H](C)Oc3ccc(NS(=O)(=O)c4ccc(C)cc4)cc3C(=O)N([C@@H](C)CO)C[C@H]2C)cc1	nt	-20.3	-1.1	19.6*	5.4
C[C@@H]1CN([C@@H](C)CO)C(=O)c2cc(NS(=O)(=O)c3ccccc3)ccc2O[C@@H](C)CCCCO[C@H]1CN(C)C(=O)Nc1ccc(C(F)(F)F)cc1	nt	-11.0	-1.8	nt	6.6
O=C(NC1CC1)c1ccc(NC(=O)C2CCCC2)cc1	-8.9	-4.0	-8.0	nt	71.6*
C[C@@H]1CN([C@H](C)CO)C(=O)c2cc(NS(=O)(=O)c3ccc(Cl)cc3)ccc2O[C@@H]1CN(C)Cc1ccccc1	nt	-11.4	2.8	6.9	41.9*
CC(=O)c1ccc2c(c1)N(CCCN1CCC(CCO)CC1)c1ccccc1S2	-5.5	3.5	6.4	3.6	0.0
NC(=O)C1CCCN(Cc2ccc3ccccc3c2)C1 (configuration not stated)	-2.2	1.6	-3.8	3.2	12.3
NCCCC[C@@H](C(=O)N1CCNCC1)n1cc(CCC(=O)O)nn1	-4.9	-1.4	nt	nt	-3.7
CCN(CC)C(=O)C1=C(C)N(Cc2ccc(C(C)(C)C)cc2)C(=O)C(CC(=O)NC2CCCCC2)C1 (configuration not stated)	-1.5	-4.0	1.4	3.3	3.4
Cc1oc2c(C)c3oc(=O)c(CCC(=O)NCCCN4CCOCC4)c(C)c3cc2c1C	nt	2.8	-0.6	-3.5	?
C/C=C/c1ccc2c(c1)O[C@H](CN(C)C(=O)c1ccccc1)[C@H](C)CN([C@@H](C)CO)S2(=O)=O	nt	-8.4	1.3	2.1	-0.2
CC(=O)Nc1cc2nc3ccccc3oc-2cc1=O	nt	-2.6	-1.7	2.4	8.1
C[C@@H]1CN([C@@H](C)CO)C(=O)c2cc(NC(=O)Nc3ccc(C(F)(F)F)cc3)ccc2O[C@@H](C)CCCCO[C@@H]1CN(C)S(=O)(=O)c1ccc(Cl)cc1	nt	nt	nt	nt	-2.4
O=C(C[C@@H]1CC[C@@H]2[C@H](COC[C@H](O)CN2CCC(F)(F)F)O1)N1CCC(Cc2ccccc2)CC1	nt	-2.2	0.7	1.9	2.3
Cc1ccc(S(=O)(=O)N(Cc2cccnc2)Cc2cc3ccccc3[nH]c2=O)cc1	-1.7	0.9	29.2*	-4.1	-5.5
COc1ccc(NC(=O)N(C)C[C@@H]2OCCCC[C@@H](C)Oc3ccc(NC(=O)Nc4cccc5ccccc45)cc3C(=O)N([C@@H](C)CO)C[C@H]2C)cc1	nt	nt	nt	nt	-7.1
Cc1ccc(S(=O)(=O)N[C@@H]2CC[C@H](CCNC(=O)c3ccc4c(c3)OCO4)O[C@@H]2CO)cc1	nt	5.7	-1.4	2.7	?
O=C(Nc1nc(-c2ccc(Cl)cc2Cl)cs1)c1ccc(OCC2CCCO2)cc1 (configuration not stated)	-18.8	-0.2	-6.8	111.7*	-0.6
C[C@@H](NC(=O)C[C@@H]1CC[C@@H](NC(=O)CN2CCOCC2)[C@@H](CO)O1)c1ccccc1	nt	-14.0	0.7	-2.2	12.0
C[C@@H]1CN([C@@H](C)CO)C(=O)c2cc(C#Cc3ccccn3)cnc2O[C@H]1CN(C)CC1CCCC1	nt	21.3	-0.4	-3.1	-3.1
O=C(CNc1ccc(Cl)cc1)c1ccc(Br)cc1	-3.5	-1.9	-0.7	1.1	-8.1
CCCNC(=O)NC[C@H]1[C@H](c2ccc(C3=CCCC3)cc2)[C@@H](CO)N1C(=O)CC	nt	-7.6	-1.9	4.9	-2.2
CN(C)CC/C=C1/c2cc(F)ccc2CSc2ccc(F)cc21	-1.1	nt	nt	nt	nt
CC(=O)c1cccc(NC(=O)C2C3C=CC(C3)C2C(=O)O)c1 (configuration not stated)	1.4	-19.1	-3.2	-2.2	nt
N#CC1=C(N)C(C#N)(C#N)[C@H](c2cccnc2)[C@H]2CN(C(=O)OCc3ccccc3)CC=C12	-4.8	0.6	0.5	15.7*	-1.5
C[C@H]1CN([C@@H](C)CO)C(=O)Cc2cc(NC(=O)Nc3ccc(C(F)(F)F)cc3)ccc2O[C@@H]1CN(C)S(C)(=O)=O	nt	5.3	3.2	nt	-1.8
CCC(=O)NCCc1nc2ccccc2n1CC(=O)c1ccccc1	-4.3	-2.6	-2.3	-3.5	76.3*
